This is an account of results in ChEMBL document CHEMBL1143660, “Structure-activity relationship studies of a series of novel delta-lactam-based histone deacetylase inhibitors” (J Med Chem, 2007).

Structures are written as SMILES. Calls of active or inactive are those of the source. The rule behind the calls is not given here.

In one assay the test system is LOX IMVI. Put plainly: Growth inhibition of LOX-IMVI cells by SRB assay. Type of assay: functional. The note with it: Homo sapiens.
Consider `O=C(CCC1=CCCN(CCCc2ccccc2)C1=O)NO`, for which growth was halved (GI50) at 3.34 µM. This counts as single-digit micromolar.

Compound `O=C(CCC1=CCCN(CCc2ccccc2)C1=O)NO` gave a GI50 of 5.84 µM.

`COc1ccc(CN2CCC=C(CCC(=O)NO)C2=O)c(OC)c1` showed a GI50 of 6.63 µM.

The subject of the next assay is ACHN. Put plainly: Growth inhibition of ACHN cells by SRB assay. The note with it: Homo sapiens. It counts as functional. (Sulforhodamine B stains cellular protein and so reports cell mass.)
`O=C(CCC1=CCCN(CCCc2ccccc2)C1=O)NO` had a GI50 of 1.17 µM.

With `O=C(CCC1=CCCN(CCCCc2ccccc2)C1=O)NO`, the GI50 came to 2.5 µM.

Compound `O=C(CCC1=CCCN(CCc2ccccc2)C1=O)NO` displayed a GI50 of 7.76 µM. This GI50 is about 3.1-fold higher than that of the compound before.

In turn, `COc1ccc(CN2CCC=C(CCC(=O)NO)C2=O)c(OC)c1` registered a GI50 of 9.58 µM.

The next assay has as its system PC-3. Put plainly: Growth inhibition of PC3 cells by SRB assay. The note with it: Homo sapiens. It counts as functional.
`O=C(CCC1=CCCN(CCCc2ccccc2)C1=O)NO` came in with a GI50 of 5.04 µM.

In turn, `O=C(CCC1=CCCN(CCCCc2ccccc2)C1=O)NO` registered a GI50 of 1.32 µM.

In turn, `O=C(CCC1=CCCN(CCc2ccccc2)C1=O)NO` displayed a GI50 of 8.58 µM.

Regarding `COc1ccc(CN2CCC=C(CCC(=O)NO)C2=O)c(OC)c1`, growth was halved (GI50) at 4.55 µM. Against the preceding compound, the GI50 is about 1.9-fold lower.

Another assay deals with RAW264.7. As to the kind of experiment: Inhibition of LPS-stimulated TNFalpha production in RAW264.7 cells after 24 hrs by ELISA. It counts as functional, cell-based. The note with it: Mus musculus, RAW264.7, 24 h. In general terms: ELISA stands for enzyme-linked immunosorbent assay.
`O=C(CCC1=CCCN(Cc2ccccc2)C1=O)NO` gave an IC50 of 3.31 µM.

The compound `O=C(CCCC1=CCCN(CCCc2ccccc2)C1=O)NO` returned an IC50 greater than 10 µM.

`O=C(CC1=CCCN(Cc2ccccc2)C1=O)NO` came in with an IC50 greater than 10 µM.

Turning to `CN1CCC=C(CCC(=O)NO)C1=O`, the IC50 was greater than 10 µM.

Compound `O=C(CCC1=CCCN(CCCc2ccccc2)C1=O)NO` displayed a half-maximal inhibitory concentration (IC50) of 1.1 µM.

The compound `O=C(CCC1=CCCN(CCCCc2ccccc2)C1=O)NO` yielded an IC50 of 1.3 µM.

Turning to `C=CCN1CCC=C(CCC(=O)NO)C1=O`, the IC50 amounted to 11 µM.

With `O=C(CCC1=CCCN(CCc2ccccc2)C1=O)NO`, inhibition was half-maximal at 1.9 µM (IC50).

`O=C(CCCC1=CCCN(CCCCc2ccccc2)C1=O)NO` displayed an IC50 greater than 10 µM.

As for `O=C(CC1=CCCN(CCc2ccccc2)C1=O)NO`, the IC50 is greater than 10 µM.

Take `COc1ccc(CN2CCC=C(CCC(=O)NO)C2=O)c(OC)c1`: it took 5.06 µM to reach half-maximal inhibition (IC50).

In turn, `O=C(CC1=CCCN(CCCCc2ccccc2)C1=O)NO` returned an IC50 greater than 10 µM.

As to `O=C(CC1=CCCN(CCCc2ccccc2)C1=O)NO`, the 50% inhibitory concentration (IC50) is greater than 10 µM.

In the case of `O=C(CCCC1=CCCN(CCc2ccccc2)C1=O)NO`, the IC50 was greater than 10 µM.

Another assay concerns the target Histone deacetylase. Put plainly: Inhibition of HDAC in HeLa cells by fluorescent activity assay.
Settings: not given
Type of assay: cell-based, Homo sapiens.
For the compound `O=C(CCCC1=CCCN(CCCc2ccccc2)C1=O)NO`, the IC50 was found to be 3.21 µM.

`O=C(CC1=CCCN(Cc2ccccc2)C1=O)NO`: the IC50 is greater than 10 µM.

With `CN1CCC=C(CCC(=O)NO)C1=O`, the IC50 is greater than 10 µM.

On to `O=C(CCC1=CCCN(CCCc2ccccc2)C1=O)NO`, for which the IC50 came to 0.27 µM.

For `O=C(CCC1=CCCN(CCCCc2ccccc2)C1=O)NO`, the IC50 came to 0.13 µM.

Consider `O=C(CCCC1=CCCN(CCCCc2ccccc2)C1=O)NO`, for which the half-inhibitory concentration (IC50) is greater than 10 µM.

The compound `O=C(CC1=CCCN(CCc2ccccc2)C1=O)NO` displayed an IC50 greater than 10 µM.

The compound `O=C(CC1=CCCN(CCCCc2ccccc2)C1=O)NO` registered an IC50 greater than 10 µM.

As for `O=C(CC1=CCCN(CCCc2ccccc2)C1=O)NO`, the IC50 was greater than 10 µM.

The compound `O=C(CCCC1=CCCN(CCc2ccccc2)C1=O)NO` gave an IC50 greater than 10 µM.

The assay is the same for the next values; noted with them: read-out: IC50.
On to `O=C(CCC1=CCCN(Cc2ccccc2)C1=O)NO`, for which the IC50 was 0.67 µM.

As for `C=CCN1CCC=C(CCC(=O)NO)C1=O`, the IC50 was found to be 4.27 µM.

As for `O=C(CCC1=CCCN(CCc2ccccc2)C1=O)NO`, the IC50 was 0.35 µM.

For the compound `COc1ccc(CN2CCC=C(CCC(=O)NO)C2=O)c(OC)c1`, the IC50 turned out to be 0.5 µM.

The subject of the next assay is HCT-15. Put plainly: Growth inhibition of HCT15 cells by SRB assay. It counts as functional, Homo sapiens.
Settings: not given
`O=C(CCCCCCC(=O)Nc1ccccc1)NO` [VORINOSTAT] had a GI50 of 0.82 µM.

Staying with this assay, now noted: Homo sapiens.
On to `O=C(CCC1=CCCN(Cc2ccccc2)C1=O)NO`, for which the outcome was inactive.

The same assay, now with this note: Homo sapiens, HCT-15.
As for `O=C(CCC1=CCCN(CCCc2ccccc2)C1=O)NO`, it took 4.99 µM to inhibit growth by half (GI50).

With `O=C(CCC1=CCCN(CCCCc2ccccc2)C1=O)NO`, growth was halved (GI50) at 5.37 µM.

With `O=C(CCC1=CCCN(CCc2ccccc2)C1=O)NO`, halving of growth (GI50) required 8.16 µM.

For `COc1ccc(CN2CCC=C(CCC(=O)NO)C2=O)c(OC)c1`, the GI50 was 7.98 µM.

For another assay, the system named is MDA-MB-231. As to the kind of experiment: Inhibition of tumor growth in MDA-MB-231 cells xenografted BALA/c nude mouse at 30 mg/kg, ip. Type of assay: functional, Homo sapiens. The note with it: MDA-MB-231, ip, route intraperitoneal.
`O=C(CCC1=CCCN(CCCCc2ccccc2)C1=O)NO` gave an inhibition in vivo at 30 mg/kg of 51%.

Another assay has as its system MDA-MB-231. Put plainly: Growth inhibition of human MDA-MB-231 cells by SRB assay. Type of assay: functional.
Settings: not given
Compound `O=C(CCCCCCC(=O)Nc1ccccc1)NO` [VORINOSTAT] yielded a GI50 of 0.66 µM.

Staying with this assay, now noted: Homo sapiens, MDA-MB-231.
`O=C(CCC1=CCCN(Cc2ccccc2)C1=O)NO` showed a GI50 of 4.26 µM. That is a single-digit micromolar value.

On to `O=C(CCC1=CCCN(CCCc2ccccc2)C1=O)NO`, for which the GI50 turned out to be 0.5 µM. This GI50 is about 8.5-fold lower than that of the compound before.

As to `O=C(CCC1=CCCN(CCCCc2ccccc2)C1=O)NO`, it took 1.5 µM to inhibit growth by half (GI50).

The compound `O=C(CCC1=CCCN(CCc2ccccc2)C1=O)NO` gave a GI50 of 1.62 µM. This GI50 and that of the compound before are within 1.5-fold of each other.

`COc1ccc(CN2CCC=C(CCC(=O)NO)C2=O)c(OC)c1` yielded a GI50 of 2.67 µM.

The next assay relates to RAW264.7. As to the kind of experiment: Inhibition of LPS-stimulated NO production in RAW264.7 cells after 24 hrs […]. It counts as functional, cell-based. The note with it: Mus musculus, RAW264.7, 24 h. An outline of the steps:
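RAW264.7 murine macrophages stimulated with LPS and treated with inhibitor at 0.1 to 10 µM; suppression of NO production measured and IC50 calculated; values are means of at least three experiments.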
`O=C(CCC1=CCCN(Cc2ccccc2)C1=O)NO` yielded an IC50 of 3.09 µM.

In the case of `O=C(CCCC1=CCCN(CCCc2ccccc2)C1=O)NO`, the IC50 was 6.57 µM.

As for `O=C(CC1=CCCN(Cc2ccccc2)C1=O)NO`, the IC50 is greater than 10 µM.

The compound `CN1CCC=C(CCC(=O)NO)C1=O` showed an IC50 greater than 10 µM.

Consider `O=C(CCC1=CCCN(CCCc2ccccc2)C1=O)NO`, for which the midpoint of inhibition, the IC50, lay at 2.71 µM.

In turn, `O=C(CCC1=CCCN(CCCCc2ccccc2)C1=O)NO` displayed an IC50 of 1.8 µM.

In turn, `C=CCN1CCC=C(CCC(=O)NO)C1=O` came in with an IC50 greater than 10 µM.

Take `O=C(CCC1=CCCN(CCc2ccccc2)C1=O)NO`: the IC50 was 4.27 µM.

Compound `O=C(CCCC1=CCCN(CCCCc2ccccc2)C1=O)NO` displayed an IC50 of 6.74 µM.

`O=C(CC1=CCCN(CCc2ccccc2)C1=O)NO` registered an IC50 greater than 10 µM.

`COc1ccc(CN2CCC=C(CCC(=O)NO)C2=O)c(OC)c1`: 5.2 µM corresponded to half-maximal inhibition (IC50).

The compound `O=C(CC1=CCCN(CCCCc2ccccc2)C1=O)NO` gave an IC50 greater than 10 µM.

For the compound `O=C(CC1=CCCN(CCCc2ccccc2)C1=O)NO`, the IC50 is greater than 10 µM.

`O=C(CCCC1=CCCN(CCc2ccccc2)C1=O)NO` returned a half-maximal inhibitory concentration (IC50) greater than 10 µM.

The subject of another assay is NCI-H23. As to the kind of experiment: Growth inhibition of NCI-H23 cells by SRB assay. Type of assay: functional. The note with it: Homo sapiens.
For `O=C(CCC1=CCCN(CCCc2ccccc2)C1=O)NO`, growth was halved (GI50) at 3.79 µM.

Consider `O=C(CCC1=CCCN(CCCCc2ccccc2)C1=O)NO`, for which halving of growth (GI50) required 5.14 µM.

For orientation: GI50 means the concentration at which growth is held to half of that of the control. Higher therefore signals less potent growth inhibition. As usually defined, the IC50 is the concentration at which inhibition is half-maximal. Broadly, the inhibition in vivo is the share of the control response that was lost under treatment. Higher therefore signals a response far below the control.
